Test results published in ChEMBL document CHEMBL4513216, “Probing the Open Global Health Chemical Diversity Library for Multistage-Active Starting Points for Next-Generation Antimalarials” (ACS Infect Dis, 2020).

Assay: Toxicity liver stage against HepG2, at 10uM
Type: cell-based
Set-up: test concentration 10 uM, cell line HepG2-A16-CD81EGFP
Conditions: human, HepG2-A16-CD81EGFP cells; read-out: INHIBITION
Procedure, shortened: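 Uninfected HepG2-A16-CD81EGFP cells, 3 × 10^3 per well, 1536-well, plated on prespotted compound at 10 μM final, parasite-free screening media added to match infected plates; puromycin 10 μM positive, DMSO 0.5% negative; run in parallel with 48 h PbLuc assay at 37 °C, 5% CO2; viability by CellTiter-Glo luminescence, normalized to controls.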

| Compound | cytotoxicity at 10 µM [%] |
| --- | --- |
| Cc1ccc(NC(=O)Nc2c[nH]c(=O)[nH]c2=O)c(Cl)c1 | -4.28 |
| CN(Cc1cccc(C(F)(F)F)c1)Cc1nc(-c2cnccn2)no1 | 1.35 |
| O=S(=O)(c1ccc(Cl)cc1)N1CCOC[C@H](Oc2cnccn2)C1 | -2.57 |
| O=S(=O)(c1ccc(F)cc1)N1CCOC[C@H](Oc2cnccn2)C1 | 5.88 |
| Cc1nn(C)cc1CC(C#N)C(=O)Nc1cccc(O)c1 (stereo not given) | 2.8 |
| COc1cccc(C(=O)Nc2n[nH]c(C3CCCO3)n2)c1 (stereo not given) | 6 |
| COc1ncccc1C(=O)NCCn1nc(C)ccc1=O | -7.69 |
| Cc1cc(C)n(CC(=O)NCc2ccccn2)n1 | 3.86 |
| CN1CCN(Cc2cccnc2)C(=O)C12CCN(S(C)(=O)=O)CC2 | 0.611 |
| COCCN1C[C@H]2CCN(C(C)=O)CC[C@H]2S1(=O)=O | 15.4 |
| CCN1C[C@H]2CCN(C(=O)C3CCCO3)CC[C@H]2S1(=O)=O (stereo not given in full) | 18 |
| O=C(c1cnccn1)N1CCc2onc(CN3CCCC3)c2C1 | 8.7 |
| CC(C)CC(=O)N1CCCC2(CC(C(=O)Nc3ccccc3)=NO2)C1 (stereo not given) | 1.46 |
| O=C(c1cscn1)N1C[C@H](OCc2cccnc2)[C@H]2COC[C@H]21 | -2.07 |
| Cc1ccnc(OC[C@]23COC[C@H]2CN(C(=O)C2=CCCCC2)C3)n1 | 0.325 |
| CCS(=O)(=O)N1C[C@H]2CN(Cc3cccc(F)c3)C(=O)[C@H]2C1 | 0.442 |
| CN(C)c1ncc(-c2cc(C(=O)N3CCCC3)n(CC3CC3)c2)cn1 | -0.376 |
| Cc1ccccc1-n1c(O)cc(C)c(C#N)c1=O | -1.54 |
| c1nc(N2CCCC2)cnc1C1CCNCC1 | -3.87 |
| O=C(NC1CC1)[C@H]1CN(Cc2ccccc2)C[C@@H]1C(=O)c1ccccc1 | 0.401 |
| CC(C)(C)C(=O)N1CCC(c2cnc(-c3cn[nH]c3)cn2)CC1 | 1.16 |
| CCc1nc(-c2cncnc2C2CCNC2)no1 (stereo not given) | 1.45 |

| Compound | cytotoxicity at 10 µM [%] |
| --- | --- |
| Cc1oc2c(c1C(=O)N1C[C@H](O)[C@]3(CCCO3)C1)CCCC2 | -0.4 |
| CO[C@H]1CN(S(=O)(=O)c2ccccc2F)C[C@@]12CCCO2 | -3.08 |
| Cc1ccn(CCNC(=O)C2CCN(S(=O)(=O)c3ccc(F)cc3)C2)n1 (stereo not given) | -24.5 |
| CC(=O)N1CCc2nnc(C3CCCCN3CC3CC3)n2CC1 (stereo not given) | -15.4 |
| Cc1ccc(C2CCCN(C(=O)c3cnn(C)c3)C2)nc1 (stereo not given) | -25.8 |
| Cc1cc(C)c2cc(CNCCCN3CCOCC3)c(=O)[nH]c2c1 | -23.8 |
| CCC(=O)c1ccc(OCC(=O)NCC2CCCO2)cc1 (stereo not given) | -52.1 |
| O=C(CCNC(=O)C1=Cc2ccccc2OC1)Nc1cccnc1 | -0.956 |
| O=C1OCCC1N1CCN(c2cnccn2)CC1 (stereo not given) | -0.0916 |
| O=C1CCCCN1CCCNCc1cnc(C2CCC2)s1 | 0.00973 |
| COC(=O)c1ccc(Cn2cccc(C(F)(F)F)c2=O)s1 | -8.03 |
| O=C1CCN(C(=O)NCc2cccc(Oc3ccccc3)c2)CCN1 | 4.11 |
| CCN(C)c1cc(CNC(=O)CNC(=O)CC2CCCCC2)ccn1 | 2.34 |
| CN(C1CCCCC1)S(=O)(=O)NC1CCCN(c2ncccn2)C1 (stereo not given) | 3.7 |
| CC(C)N1CC(C(=O)NC(C)(C)CNC(=O)OC(C)(C)C)CC1=O (stereo not given) | -9.96 |
| COC(=O)c1cccc(S(=O)(=O)N2CSCC2C(=O)N(C)C2CC2)c1 (stereo not given) | 5.15 |
| COC(=O)COc1cc(NCc2c(C)noc2C)c(Cl)cc1C | 3.2 |
| O=C(COc1ccccc1)NCC1CC1 | 7.76 |
| CCN(C(=O)C(C)C)C(c1cccnc1)c1ccc2c(c1)CCO2 (stereo not given) | 2.14 |
| O=C(CCc1ccncc1)NCCOc1ncc(Cl)cc1Cl | -2.56 |
| COC(C)(C)CNC(=O)N(C)Cc1nc(-c2ccccc2)c[nH]1 | 8.07 |
| COCCOCC(=O)NC(C#N)c1cccc(Cl)c1Cl (stereo not given) | 7.84 |

| Compound | cytotoxicity at 10 µM [%] |
| --- | --- |
| CNC(=O)c1cccc(CCNC(=O)N2CCc3ccccc3C2)c1 | 6.72 |
| COCCCNC(=O)CN1CCSC(c2ccccc2)C1 (stereo not given) | 13.5 |
| Cc1ccc(CNc2ccc(C(=O)N3CCNC(=O)C3)cn2)cc1 | 4.64 |
| Cc1ccc(S(=O)(=O)N2CCn3nc(C)nc3C2)c(Cl)c1 | 5.09 |
| CC1(CCNC(=O)NCc2ccsc2)OCCO1 | -6.21 |
| NC(=O)c1ccc(S(=O)(=O)NCCc2ccccn2)cc1 | -16 |
| CN(C)C(=O)C1CN(Cc2ccc(C#N)cc2F)c2ccccc2O1 (stereo not given) | 7.14 |
| O=C(c1ncoc1-c1ccco1)N1CCCN(c2ncccn2)CC1 | 2.7 |
| CN(CC(=O)NCCCOc1ccc(F)cc1)c1ccc(C#N)cn1 | -0.844 |
| Cn1ncnc1NS(=O)(=O)c1ccc(F)cc1Cl | 5.73 |
| CCOC(=O)Cn1ccc2cc(NC(=O)N3CCSCC3)ccc21 | 9.68 |
| CN(CCn1cccn1)c1cc(C(F)(F)F)nc(-c2cccnc2)n1 | -3.63 |
| CCCn1nc(-c2nc(C3CC3)no2)ccc1=O | 1.77 |
| O=C1CC(NS(=O)(=O)c2ccccc2)CN1Cc1ccccc1 (stereo not given) | 6.89 |
| CC(NC(=O)COc1nc(C(C)(C)C)no1)c1ccco1 (stereo not given) | -5.41 |
| Cn1cc(Br)c(=O)c(NS(=O)(=O)c2cc(F)ccc2Cl)c1 | -11 |
| CN(C)Cc1nc(-n2cnc(C(=O)NC3CCCC3)c2)n2ccccc12 | 7.75 |
| O=C1CC[C@@H](CN(Cc2ccncc2)Cc2nc(-c3cccs3)no2)N1 | -10.7 |
| Cc1ccn2c(F)c(C(=O)N3CCC4(CCCN(C)C4=O)C3)nc2c1 (stereo not given) | 2.51 |
| Cc1ccc2ncn(C(C)Cn3cccn3)c(=O)c2c1 (stereo not given) | 4.4 |
| Cc1ncc(S(C)(=O)=O)c(N2Cc3ccccc3C2)n1 | -18.3 |
| Cc1ccccc1CN(CCN(C)C)Cc1ncc[nH]1 | -7.11 |

| Compound | cytotoxicity at 10 µM [%] |
| --- | --- |
| O=C(O)C(c1ccc2c(c1)OCCO2)N1CCSCC1 (stereo not given) | 1.38 |
| COCCN(C)C[C@@H]1CN(C(=O)c2cccc(C#N)c2)C[C@@H]1CO | 14.5 |
| CCn1ccnc1CN1CCCC(CO)(CCCc2ccccc2)C1 (stereo not given) | -4.84 |
| Cc1nc(CN)cc(N2CCC(O)(c3ccc(Cl)cc3)CC2)n1 | -8.13 |
| CCOC(=O)CNC(=O)N1CCCC(CNC(=O)c2ccco2)C1 (stereo not given) | -10.9 |
| CCC(=O)Nc1cccc(OCC(=O)N(C)Cc2nc(C)c[nH]2)c1 | -4.54 |
| CCN1CCCC(C)(C(=O)NCCc2nnc(C)[nH]2)C1 (stereo not given) | 1.1 |
| CCC(Cn1ccc2[nH]c(=O)c(C#N)cc2c1=O)OC (stereo not given) | 2.33 |
| CC(C)(C)CN1CCN(CC2CC2)C(CCO)C1 (stereo not given) | -2.42 |
| Cc1ccc(CN2CCN(CC(=O)N(C)C)[C@@H]3CS(=O)(=O)C[C@@H]32)cc1C | 1.18 |
| Cc1ccc(-c2ccc(Cl)nn2)cc1S(=O)(=O)N1CCOCC1 | -4.26 |
| Cc1ccnc(NCCCN2CCc3ccccc32)n1 | 0.979 |
| Cc1cc(C(=O)O)cc(S(=O)(=O)Nc2ccc3c(c2)OCCCO3)c1C | -4.72 |
| Cc1ccc(C(=O)N2CCN(Cc3cccs3)CC2)c(=O)[nH]1 | -8.39 |
| Cc1cc(C)n(CC2CCCN2CCCS(C)(=O)=O)n1 (stereo not given) | -3.48 |
| Cc1cc(CN2CCCC(Cn3cncn3)C2)no1 (stereo not given) | -2.12 |
| O=C(c1nccc2ccccc12)N1CCCCC1Cn1cccn1 (stereo not given) | -4.31 |
| Cc1cc(C)n(CC2CCCN2C(=O)c2ccnc(N(C)C)c2)n1 (stereo not given) | -16.8 |
| CN(C(=O)c1ccc(Cl)cc1)C1CCN(c2ccccn2)CC1 | -21 |
| Cc1ccccc1CCNC(=O)N1CCCC(c2nncn2C)C1 (stereo not given) | -29.8 |
| CCCOc1cccc(NS(=O)(=O)c2cc(C(=O)O)cs2)c1 | 1.09 |
| Cc1cc(CNc2ccc(C(=O)N3CCCC(C)C3)cc2C)no1 (stereo not given) | -3.92 |

| Compound | cytotoxicity at 10 µM [%] |
| --- | --- |
| CCOc1ccc(Cl)c(C(=O)N2CCN(CCO)CC2)n1 | -5.15 |
| CC(=O)NCCNC(=O)c1sc(-c2ccc(C)cc2C)nc1C | -7.62 |
| Cc1ccc(NC2CCN(C(=O)Cn3nc(C)cc3C)CC2)nn1 | -1.81 |
| Cc1oc(C)c(C(=O)NCc2ccccc2S(=O)(=O)N(C)C)c1C | 1.97 |
| COCCOc1ccc(NC(=O)C2CC(=O)N(C)C2)cn1 (stereo not given) | -5.31 |
| O=C1CC2(CCCNC2)C(=O)N1Cc1ccc(F)cc1 (stereo not given) | 1.65 |
| Cc1ncc2c(n1)C1(CCN(C(=O)C(C)C)CC1)OCC2 | 5.49 |
| O=C1CCC2(CCC(NC3CCOC3)CC2)N1Cc1ccncc1 (stereo not given) | 3.61 |
| COc1cc2c(cc1CN1CCn3c(CO)nnc3C1)CCC2 | -4.05 |
| CC(C)N1CCc2onc(Cn3cccc3)c2C1 | 7.55 |
| Cc1ccc(C(=O)N2CCC3(CC2)COC(COc2cccnc2)C3)o1 (stereo not given) | -3.16 |
| CC(=O)N1CCN(c2cc(CCN)nc(C3CC3)n2)CC1 | -26.2 |
| c1cncc(-c2ncnc3c2CCN(Cc2ccsc2)CC3)c1 | 8.74 |
| Cc1ccc(N2CC[C@@H]3O[C@@H](COCc4cccnc4)CC[C@@H]32)nn1 | 8.37 |
| O=C(c1ccco1)N1CCOCC2(C1)CN(c1cccnc1)C(=O)CO2 (stereo not given) | 5.88 |
| Cc1ccc(N2CCCC3(CCCC(=O)N3)C2)nn1 (stereo not given) | -1.52 |
| O=c1c2sccc2nc2n1CCN(Cc1cc(F)ccc1F)CC2 | -21.8 |
| CN(C)Cc1cncc2c1CCN(C1CCOCC1)C2 | 11.1 |
| CO[C@@H]1CCN(Cc2ccc(C)o2)[C@H]1Cc1ccccc1 | -3.15 |
| CN(C)[C@@H]1CN(C(=O)Cc2cccc(F)c2)[C@@H]2CCCO[C@H]12 | 1.37 |
| Cn1ccc(C(=O)N2C[C@H]3CCC[C@@]3(COCc3cccnc3)C2)n1 | 6.87 |
| CC(C)CC(=O)N1C[C@@H]2CCN(c3cnccn3)C[C@@H]2C1 | 3.44 |
